Source: ChEMBL document CHEMBL1157304, “Sesquiterpene lactones from Inula britannica and their cytotoxic and apoptotic effects on human cancer cell lines” (J Nat Prod, 2006)

Legend:
HL-60 [1] = assay: Induction of apoptosis in human HL60 cells at 10 uM after 24 hrs by FACS; format: functional
In short: (§1)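 2 × 10^5 cells plated in 60 mm dishes and incubated 24 h, then treated for 24 h with compound in DMSO. Cells harvested, washed in PBS and fixed overnight in ice-cold ethanol at −20 °C. Pellets held 30 min at 37 °C in 0.5% Triton X-100/PBS with 0.5 μg/mL RNase. Propidium iodide (50 μg/mL) added, 30 min on ice. Sub-G1 fraction read by FACScan flow cytometry. n=3, mean ± SE.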

HT-29 [2] = assay: Induction of apoptosis in human HT29 cells at 25 uM after 24 hrs by FACS; format: functional; in short: as §1
HT-29 [3] = assay: Cytotoxicity against human HT29 cells after 24 hrs by trypan blue exclusion assay; format: functional, cell-based; conditions: HT-29, 24 h
In short: (§2)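 Cells grown at 37 °C, 5% CO2; RPMI for COLO 205, HT-29 and HL-60, DMEM/F12 for AGS, each with 10% heat-inactivated FBS, penicillin/streptomycin and 2 mM L-glutamine. Compounds in DMSO (vehicle control 0.01% DMSO) tested at 5–100 μM for 24 h. Cells diluted 1:1 with 0.5% trypan blue. Unstained cells counted by hemocytometer and expressed as % viable. Three samples per group, mean ± SE.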

HT-29 [4] = assay: Induction of apoptosis in human HT29 cells at 50 uM after 24 hrs by FACS; format: functional; in short: as §1
HL-60 [5] = assay: Induction of apoptosis in human HL60 cells at 5 uM after 24 hrs by FACS; format: functional; in short: as §1
HT-29 [6] = assay: Induction of apoptosis in human HT29 cells at 100 uM after 24 hrs by FACS; format: functional; in short: as §1
HT-29 [7] = assay: Induction of apoptosis in human HT29 cells at 10 uM after 24 hrs by FACS; format: functional; in short: as §1
HL-60 [8] = assay: Induction of apoptosis in human HL60 cells at 100 uM after 24 hrs by FACS; format: functional; in short: as §1
AGS [9] = assay: Induction of apoptosis in human AGS cells at 25 uM after 24 hrs by FACS; format: functional; in short: as §1
COLO 205 [10] = assay: Induction of apoptosis in human COLO205 cells at 10 uM after 24 hrs by FACS; format: functional; in short: as §1
HL-60 [11] = assay: Induction of apoptosis in human HL60 cells at 25 uM after 24 hrs by FACS; format: functional; in short: as §1
COLO 205 [12] = assay: Induction of apoptosis in human COLO205 cells at 100 uM after 24 hrs by FACS; format: functional; in short: as §1
COLO 205 [13] = assay: Induction of apoptosis in human COLO205 cells at 50 uM after 24 hrs by FACS; format: functional; in short: as §1
HL-60 [14] = assay: Cytotoxicity against human HL60 cells after 24 hrs by trypan blue exclusion assay; format: functional, cell-based; conditions: HL-60, 24 h; in short: as §2
AGS [15] = assay: Induction of apoptosis in human AGS cells at 10 uM after 24 hrs by FACS; format: functional; in short: as §1
COLO 205 [16] = assay: Induction of apoptosis in human COLO205 cells at 25 uM after 24 hrs by FACS; format: functional; in short: as §1
COLO 205 [17] = assay: Cytotoxicity against human COLO205 cells after 24 hrs by trypan blue exclusion assay; format: functional, cell-based; conditions: COLO 205, 24 h; in short: as §2
COLO 205 [18] = assay: Induction of apoptosis in human COLO205 cells at 5 uM after 24 hrs by FACS; format: functional; in short: as §1
HL-60 [19] = assay: Induction of apoptosis in human HL60 cells at 50 uM after 24 hrs by FACS; format: functional; in short: as §1
AGS [20] = assay: Induction of apoptosis in human AGS cells at 50 uM after 24 hrs by FACS; format: functional; in short: as §1
AGS [21] = assay: Cytotoxicity against human AGS cells after 24 hrs by trypan blue exclusion assay; format: functional, cell-based; in short: as §2
AGS [22] = assay: Induction of apoptosis in human AGS cells at 5 uM after 24 hrs by FACS; format: functional; in short: as §1
AGS [23] = assay: Induction of apoptosis in human AGS cells at 100 uM after 24 hrs by FACS; format: functional; in short: as §1
HT-29 [24] = assay: Induction of apoptosis in human HT29 cells at 5 uM after 24 hrs by FACS; format: functional; in short: as §1

SMILES | Activity (HL-60 [1]) [%] | Activity (HT-29 [2]) [%] | IC50 (HT-29 [3]) [µM] | Activity (HT-29 [4]) [%] | Activity (HL-60 [5]) [%] | Activity (HT-29 [6]) [%] | Activity (HT-29 [7]) [%] | Activity (HL-60 [8]) [%] | Activity (AGS [9]) [%] | Activity (COLO 205 [10]) [%] | Activity (HL-60 [11]) [%] | Activity (COLO 205 [12]) [%] | Activity (COLO 205 [13]) [%] | IC50 (HL-60 [14]) [µM] | Activity (AGS [15]) [%] | Activity (COLO 205 [16]) [%] | IC50 (COLO 205 [17]) [µM] | Activity (COLO 205 [18]) [%] | Activity (HL-60 [19]) [%] | Activity (AGS [20]) [%] | also measured
C=C1C(=O)O[C@@H]2CC(C)=C([C@@H](C)CCCOC(C)=O)[C@H](O)[C@H]12 | 7.26 | 11.68 | 96 | 9.26 | 4.05 | 14.87 | 6.81 | 22.19 | 14.666 | 11.32 | 4.37 | 35.79 | 16.59 | > 100 | 17.28 | 16.48 | > 100 | 13.44 | 5.69 | 14.84 | IC50 (AGS [21]): > 100 µM; Activity (AGS [22]): 15.37%; Activity (AGS [23]): 18.85%; Activity (HT-29 [24]): 5.36%
C=C1C(=O)O[C@@H]2CC(C)=C([C@@H](C)CCCO)[C@H](OC(=O)C(C)CC)[C@H]12 (stereo partly drawn) | 5.36 | 3.93 | 48.1 | 5.16 | 6.41 | 6.4 | 3.68 | 27.05 | 17.76 | 5.86 | 10.53 | 36.24 | 27.21 | 47.1 | 11.38 | 15.2 | 58.7 | 5.33 | 28.6 | 28.48 | IC50 (AGS [21]): 31.3 µM; Activity (AGS [22]): 10.89%; Activity (AGS [23]): 27.1%; Activity (HT-29 [24]): 4.24%
C=C1C(=O)O[C@@H]2CC(C)=C([C@@H](C)CCCOC(C)=O)[C@H](OC(C)=O)[C@H]12 | 8.67 | 11.5 | 76.6 | 13.08 | 6.14 | 20.88 | 11.15 | 22.24 | 11.29 | 8.69 | 21.13 | 17.82 | 15.44 | 35.3 | 5.79 | 26.95 | 56.7 | 6.94 | 27.02 | 10.79 | IC50 (AGS [21]): 66.4 µM; Activity (AGS [22]): 7.49%; Activity (AGS [23]): 8.12%; Activity (HT-29 [24]): 11.19%
C=C1C(=O)O[C@H]2/C=C(\C)CC/C=C(\C)C[C@H](OC(C)=O)[C@@H]12 [ACETYL NEOBRITANNILACTONE B] | 39.71 | 69.7 | 57 | 81.43 | 22.93 | 82.47 | 47.56 | 98.05 | 9.89 | 34.72 | 95.17 | 98.66 | 96.92 | 16.2 | 7.87 | 76.87 | 14.7 | 15.47 | 97.74 | 13.64 | IC50 (AGS [21]): 5.4 µM; Activity (AGS [22]): 6.16%; Activity (AGS [23]): 43.11%; Activity (HT-29 [24]): 20.38%
C=C1C(=O)O[C@@H]2CC(C)=C([C@@H](C)CCCO)[C@H](O)[C@H]12 [BRITANNILACTONE] | 5.64 | 6.49 | > 100 | 6.59 | 7.22 | 7.55 | 6.16 | 12.83 | 10.16 | 12.28 | 5.24 | 28.31 | 15.54 | > 100 | 10.37 | 12.79 | > 100 | 11.9 | 8.01 | 8.97 | IC50 (AGS [21]): > 100 µM; Activity (AGS [22]): 7.93%; Activity (AGS [23]): 10.37%; Activity (HT-29 [24]): 5.75%
CC(=O)OCCC[C@H](C)C1=C[C@@H]2[C@H](C)C(=O)O[C@@H]2C[C@@]1(C)O [NEOBRITANNILACTONE A] | 6.31 | 5.17 | > 100 | 4.09 | 6.68 | 7.73 | 4.24 | 16.31 | 10.57 | 6.51 | 6.19 | 25.5 | 5.44 | 85.8 | 9.83 | 4.28 | 97.9 | 4.08 | 6.63 | 9.41 | IC50 (AGS [21]): > 100 µM; Activity (AGS [22]): 9.23%; Activity (AGS [23]): 9.81%; Activity (HT-29 [24]): 3.94%
C=C1C(=O)O[C@H]2/C=C(\C)CC/C=C(\C)C[C@H](O)[C@@H]12 [NEOBRITANNILACTONE B] | 21.93 | 66.54 | 56.1 | 82.27 | 9.82 | 87.02 | 24.46 | 98.29 | 11.78 | 14.12 | 77.57 | 96.81 | 89.11 | 27.4 | 8.66 | 41.62 | 14.3 | 10.73 | 96.94 | 15.95 | IC50 (AGS [21]): 21.4 µM; Activity (AGS [22]): 9.55%; Activity (AGS [23]): 19.22%; Activity (HT-29 [24]): 13.58%
